Screening data deposited in PubChem by several laboratories.
Apaf-1 inh: inhibitors of human Apaf-1 apoptosome; O14727; reconstituted apoptosome caspase-3 activity, DEVD-Rh110 fluorescence; inhibition, % at 20 µM; actives 0.71% (n = 330,000); active means inhibition of at least 40% at 20 µM;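 further: plate controls were DMSO wells for no effect and DEVD-CHO caspase inhibitor wells for full effect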
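System: reconstituted apoptosome with Apaf-1, cytochrome c, caspase-9, procaspase-3, dATP; Signal: Rh110 fluorescence intensity; Schedule: 30 min compound preincubation, 50 min activation, room temperature; Reagent: cytochrome c trigger plus (Z-DEVD)2-Rh110 caspase-3 substrate.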
PAFAH1B2 inh: PAFAH1B2 (human) inhibition. P68402. recombinant PAFAH1B2, FP-rhodamine activity probe, fluorescence polarization. inhibition, % at 3.39 µM. actives 1.2% (n = 340,000). AID 492953;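 active means inhibition above the mean of all tested compounds plus 3 SD, cut at about 24% in these data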;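 further: 0% = enzyme with DMSO and 100% = wells lacking PAFAH1B2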
Target sequence (P68402 whole entry, looked up): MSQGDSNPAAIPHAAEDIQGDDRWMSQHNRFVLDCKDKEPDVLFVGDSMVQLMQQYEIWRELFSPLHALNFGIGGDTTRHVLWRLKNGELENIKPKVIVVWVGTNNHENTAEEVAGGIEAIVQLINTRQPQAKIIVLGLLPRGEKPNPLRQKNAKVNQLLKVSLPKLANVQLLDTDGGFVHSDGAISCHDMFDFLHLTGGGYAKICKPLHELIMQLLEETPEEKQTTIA
TDP2 absorb: blocks human TDP2 phosphodiesterase activity; recombinant TDP2, T5PNP hydrolysis, p-nitrophenol absorbance 415 nm; actives 0.34% (n = 370,000); inhibition, % at 12.8 µM; O95551; AID 720702;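 active means inhibition above the mean of all tested compounds plus 3 SD, set per campaign, cut at about 25% in these data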;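 further: 0% = DMSO with enzyme and 100% = buffer with substrate but no TDP2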
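System: recombinant human TDP2 / Amount: 120 nM TDP2 per well / Also added: 5 mM T5PNP chromogenic substrate / Doses: 12.8 µM single point, 1% DMSO / Incubation: 2 h at 37 °C / Detection: p-Nitrophenol epi absorbance / Evaluation: % inhibition relative to enzyme-containing and enzyme-free wells / Repeats: singlicate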
PAFAH1B3 FP inh: PAFAH1B3 (human) inhibition; Q15102; recombinant PAFAH1B3, FP-rhodamine probe, fluorescence polarization; inhibition, % at 3.39 µM; actives 0.28% (n = 340,000);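 active means inhibition above the screen-wide average of all tested compounds plus 3 SD, cut at about 25% in these data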;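 further: 0% = enzyme with DMSO only and 100% = wells lacking PAFAH1B3 protein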
Target sequence (Q15102 whole entry, looked up): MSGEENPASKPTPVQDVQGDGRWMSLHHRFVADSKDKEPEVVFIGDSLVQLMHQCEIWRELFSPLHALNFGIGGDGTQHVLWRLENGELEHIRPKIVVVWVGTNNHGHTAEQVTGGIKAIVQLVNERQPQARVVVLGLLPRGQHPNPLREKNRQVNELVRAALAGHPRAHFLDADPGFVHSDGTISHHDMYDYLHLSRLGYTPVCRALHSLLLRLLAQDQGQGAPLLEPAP
PAFAH2 inh: inhibitors of human PAFAH2; Q99487; recombinant PAFAH2, FP-rhodamine activity probe, fluorescence polarization; actives 0.99% (n = 340,000); inhibition, % at 3.39 µM;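 active means inhibition above the mean over all tested compounds plus 3 SD, cut at about 30% in these data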;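 further: inhibitors block probe labeling of enzyme so polarization drops; 0% = enzyme with DMSO and 100% = wells lacking PAFAH2 protein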
TDP2 inh conf: confirmation of human TDP2 inhibitors. shares compounds with TDP2 absorb. recombinant human TDP2, absorbance read-out. inhibition, % at 12.8 µM. actives 22% (n = 1,100). AID 743263; in the data active means inhibition above about 25%;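 further: 0% = vehicle with enzyme and 100% = no enzyme buffer only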
* marks the source's active call; other numbers are inactive results; nt = no result given. An excerpt weighted towards active compounds, which were near 2.3% of everything screened.

SMILES	Apaf-1 inh	PAFAH1B2 inh	TDP2 absorb	PAFAH1B3 FP inh	PAFAH2 inh	TDP2 inh conf
C=CCOC(=O)C1=C(C)NC2(O)c3ccccc3C(=O)C12O (stereo unspecified)	6	4	43*	4	0	22
CCS(=O)(=O)c1nc(S(=O)(=O)c2ccc(Cl)cc2)c(NCCCN2CCOCC2)s1	-2	0	5	5	5	nt
O=C(COC(=O)c1ccccc1O)NCCCc1ccccc1	-9	2	5	12	-2	nt
O=C(c1cc(COc2cccc3cnccc23)on1)N1CCC(c2ccccc2Cl)C1 (stereo unspecified)	23	2	25*	1	-3	0
O=C(C=Cc1ccccc1)c1cc(Br)ccc1O	nt	4	-7	4	-3	nt
Clc1cccc(CSc2ccc(-c3ccco3)nn2)c1	4	-3	18	-2	2	nt
CC(C)c1cccc(C(C)C)c1NC(=O)CNCC(O)c1ccccc1 (stereo unspecified)	7	12	26*	7	-10	0
Cc1cc(S(=O)(=O)N2CCN(CC(=O)N(C)Cc3ccccc3)CC2)ccc1Br	6	12	-13	6	4	nt
CC(C)N1Cc2nnn(Cc3ccccc3)c2-c2ccccc2S1(=O)=O	nt	nt	-10	nt	nt	nt
CCCCn1c(NC(=O)c2ccccc2)c(C#N)c2nc3ccccc3nc21	nt	44*	84*	59*	55*	85*
O=C(OCc1nnc(-c2ccccc2)o1)c1cc(=O)c2ccccc2o1	-9	5	2	1	0	nt
CCc1ccc(CN(C)Cc2nc(-c3cccc(Cl)c3)no2)nc1	9	3	28*	1	0	4
Cc1ccc(Cn2nnc3c2-c2ccccc2S(=O)(=O)N(C2CC2)C3)cc1	nt	nt	0	nt	nt	nt
Nc1c(S(=O)(=O)c2cccs2)c2nc3ccccc3nc2n1Cc1ccccc1	27	0	44*	2	-9	4
Nn1cnnc1N/N=C/c1ccc(F)cc1	-14	3	64*	7	-3	-5
COC(=O)C1=C(C)N(Cc2ccc(C(F)(F)F)cc2)C(=NCc2ccccc2C(F)(F)F)NC1c1cccc(Cl)c1 (stereo unspecified)	nt	nt	-11	nt	nt	nt
CCN(CC)c1cc(Cl)c2nonc2c1N	-10	3	33*	3	-2	9
Cn1cnnc1Sc1ccc(/C=C/C(=O)c2ccc(O)cc2)cc1[N+](=O)[O-]	7	-2	-3	-4	13	nt
CCCCCCCCN1C(=O)[C@@H](CC(=O)N2CCSCC2)C[C@@]2(C(=O)OC)C1=C[C@H](C(C)C)O[C@@H]2C1CC1	nt	nt	-11	nt	nt	nt
CC(=O)Nc1sc2c(c1-c1nc3ccccc3s1)CCCNC2	nt	nt	6	nt	nt	nt
C=c1[nH]cc(C(C)c2c(C)n(C)c3ccccc23)/c1=C/C (stereo unspecified)	nt	nt	5	nt	nt	nt
O=C(COC(=O)C1CC1)Nc1cccc(Cl)c1	nt	nt	-1	nt	nt	nt
CCCN1CCN(CCCNC(=O)Cn2nc(C)n3c(cc4cc(OC)ccc43)c2=O)CC1	-3	8	27*	6	6	-5
N#CCCN1CCN(Cc2cc(-c3ccccc3)ccc2O)CC1	3	2	0	-4	-5	nt
O=c1cc(-c2ccc(Br)cc2)[nH][nH]1	33	8	51*	5	-2	10
COc1ccc(CCNCC(=O)Nc2ccc(C)c(S(=O)(=O)N(C)C)c2)cc1OC	-8	4	32*	0	9	9
CCOc1ccccc1OCC(=O)Nc1ccc(N2CCCCC2)cc1	9	1	0	2	-3	nt
Cc1ccc(Cn2cc(CN(C(C)(C)C)S(=O)(=O)c3ccc(F)cc3Br)nn2)cc1	nt	nt	-1	nt	nt	nt
Cc1[nH]c(C)c(S(=O)(=O)N(C)Cc2ccccc2)c1C(=O)N1CCCC1	2	3	28*	11	-5	-4
